Data from ChEMBL document CHEMBL1135379, “Polyhydroxylated azepanes as new motifs for DNA minor groove binding agents” (2002).

Tests used:
[1] = system: NCI/ADR-RES; assay: Tested for in vitro concentration required to inhibit growth by 50% against MCF-7/ADR human breast cancer cell line cell line; assay type: functional
[2] = system: MCF7; assay: Tested for in vitro concentration required to inhibit growth by 50% against MCF-7 human breast cancer cell line cell line; assay type: functional
[3] = system: HT-29; assay: Tested for in vitro concentration required to inhibit growth by 50% against HT-29 human colon cancer cell line; assay type: functional
[4] = system: HCT-116; assay: Tested for in vitro concentration required to inhibit growth by 50% against HCT116 human colon cancer cell line; assay type: functional
[5] = system: Nucleic Acid; assay: Concentration required to displace 50% of the ethidium from a preformed, intercalated complex; assay type: nucleic-acid assay
How it was run: (§1)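 Ethidium displacement (Cain et al. method), pH 7.0. A preformed DNA–ethidium intercalated complex in HEPES buffer with NaCl and EDTA is titrated with ligand while intercalated-ethidium fluorescence is monitored. C50 is the ligand concentration that displaces 50% of the ethidium. K_app = (1.26 × K_e)/C50, using the known ethidium binding constant under these conditions. Means of three experiments.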

[6] = system: Nucleic Acid; assay: Apparent binding constant was calculated; assay type: nucleic-acid assay; how it was run: as §1

Structure (SMILES) | GI50 [1] [µM] | GI50 [2] [µM] | GI50 [3] [µM] | GI50 [4] [µM] | C50 [5] [µM] | K app [6] [M⁻¹]
CC1(C)O[C@H]2[C@H](O1)[C@H](O)CN(Cc1ccc(OCCCOc3ccc(CN4CC(O)[C@H]5OC(C)(C)O[C@@H]5[C@H](O)C4)cc3)cc1)C[C@H]2O (single isomer, unassigned) | 10 | 24 | 23 | 6 | – | –
OC1CN(Cc2ccc(OCCCOc3ccc(CN4C[C@@H](O)[C@@H](O)[C@H](O)[C@H](O)C4)cc3)cc2)C[C@@H](O)[C@@H](O)C1O (single isomer, unassigned) | > 50 | > 50 | 24 | > 50 | 61.6 | 190000
OC1CN(Cc2ccc(OCCCOc3ccc(CN4C[C@H](O)[C@@H](O)[C@H](O)[C@@H](O)C4)cc3)cc2)C[C@H](O)[C@@H](O)C1O (single isomer, unassigned) | – | – | – | – | 97 | 120000
N=C(N)c1ccc(OCCCOc2ccc(C(=N)N)cc2)cc1 [PROPAMIDINE] | – | 9 | > 50 | 11 | 25.6 | 470000
O=C(O)CCCc1ccc(N(CCCl)CCCl)cc1 [CHLORAMBUCIL] | 56 | 30 | 129 | 105 | – | –
COc1cccc2c1C(=O)c1c(O)c3c(c(O)c1C2=O)C[C@@](O)(C(=O)CO)C[C@@H]3O[C@H]1C[C@H](N)[C@H](O)[C@H](C)O1 [DOXORUBICIN] | 16.7 | 0.013 | 0.056 | 0.023 | – | –
Cn1cc(NC(=O)c2cc(NC(=O)c3cc(NC=O)cn3C)cn2C)cc1C(=O)NCCC(=N)N | – | – | – | – | 1.8 | 6.7e+06
CC1(C)O[C@H]2[C@H](O1)[C@H](O)CN(c1ccc(OCCCOc3ccc(N4C[C@@H](O)[C@H]5OC(C)(C)O[C@@H]5[C@H](O)C4)cc3)cc1)C[C@H]2O | > 50 | 33 | 40 | 32 | 703 | 17000
